TCR CD3 inh = human TCR-CD3 binding inhibition; inhibition, % at 9.4 µM; actives 0.37% (n = 360,000); TAMRA-labeled TCR probe fluorescence, biochemical; AID 651800;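 also: recombinant mutant TCR 2C K166C tagged with TAMRA read by polarization; 0% = receptor in buffer alone and 100% = receptor with positive control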
PRMT1 FP inh = inhibitors of human PRMT1. AID 652257. recombinant PRMT1, activity-based probe fluorescence polarization. inhibition, % at 2.79 µM. Q99873. actives 1.3% (n = 370,000);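 active = inhibition above about 21% made by adding two undisclosed values, limit read from the data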
rCAG RNA binder = binds r(CAG) RNA repeats | actives 1.3% (n = 370,000) | inhibition, % at 3 µM | r(CAG) RNA repeat, TO-PRO-1 dye displacement fluorescence;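 active = inhibition above the plate cutoff, the mean of all test compounds on that plate plus 3 SD, cut at about 35% in these data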;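 also: 0% = DMSO alone and 100% = 100 µM mitoxantrone as full dye displacement; higher means more dye released from RNA so lower well fluorescence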
SIAE inh = human SIAE inhibition, primary screen. Q9HAT2. SIAE FP-Rh probe binding, fluorescence polarization. inhibition, % at 9.66 µM. actives 0.69% (n = 370,000). AID 1053197;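 active = inhibition above a cutoff: mean of compounds within the control limits plus 3 SD of those, cut at about 17% in these data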;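 also: 0% = plate median of compound wells and 100% = probe without SIAE protein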
mABHD4 FP = inhibitors of mouse ABHD4; Q8VD66; purified mABHD4, FP-Rh probe fluorescence polarization; inhibition, % at 8.92 µM; actives 0.54% (n = 370,000);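 active = inhibition exceeding the mean over every tested compound plus 3 SD, cut at about 30% in these data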;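 also: 0% = plate median of compound wells and 100% = S159A mutant with DMSO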
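Assay system: wild-type mouse ABHD4 protein; compound: single nominal dose of 8.92 µM, 0.89% DMSO final; schedule: 45 min + 60 min at 25 °C; measured by: FP readout, ex 525 nm / em 598 nm; evaluation: % inhibition of FP-Rh probe binding versus controls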
HTRA1 inhibitor = blocks human HTRA1 serine peptidase | actives 0.5% (n = 340,000) | recombinant HTRA1, FP-rhodamine activity-based probe, fluorescence polarization | inhibition, % at 5.96 µM; in the data active = inhibition above about 36%;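 also: 0% = enzyme with DMSO and 100% = wells lacking enzyme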
Target sequence (Q92743 whole entry, looked up): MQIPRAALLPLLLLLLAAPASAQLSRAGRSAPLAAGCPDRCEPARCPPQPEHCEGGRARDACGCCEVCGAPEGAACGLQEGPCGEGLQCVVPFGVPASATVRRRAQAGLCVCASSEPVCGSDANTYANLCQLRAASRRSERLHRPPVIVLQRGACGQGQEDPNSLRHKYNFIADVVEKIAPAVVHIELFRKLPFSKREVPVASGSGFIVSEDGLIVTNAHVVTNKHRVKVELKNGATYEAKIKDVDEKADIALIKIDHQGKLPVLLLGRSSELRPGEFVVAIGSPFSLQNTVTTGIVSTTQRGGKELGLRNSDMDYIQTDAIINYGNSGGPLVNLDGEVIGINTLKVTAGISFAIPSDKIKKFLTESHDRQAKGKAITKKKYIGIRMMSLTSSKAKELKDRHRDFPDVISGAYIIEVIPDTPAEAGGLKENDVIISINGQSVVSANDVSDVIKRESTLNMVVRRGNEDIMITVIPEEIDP
HTRA1 conf = confirmation of human HTRA1 inhibitors. shares compounds with HTRA1 inhibitor. inhibition, % at 5.96 µM. actives 66% (n = 1,600). AID 540248. recombinant HTRA1, FP-rhodamine activity-based probe, fluorescence polarization;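 active = mean inhibition over three repeats above a set limit taken from the earlier primary screen, cut at about 37% in these data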;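 also: 0% = HTRA1 with DMSO and 100% = wells lacking HTRA1; inhibitors block probe binding so polarization drops and inhibition rises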
BSA TAMRA ctr = counter-screen for TCR-CD3 interaction inhibitors: BSA probe | shares compounds with TCR CD3 inh | TAMRA-labeled BSA probe fluorescence counterscreen | inhibition, % at 9.4 µM | actives 10% (n = 1,200) | AID 652035; in the data active = inhibition above about 23%;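 also: 0% = buffer low control and 100% = reference high control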
TCR-CD3 inh conf = confirmation of human TCR-CD3 interaction inhibitors; actives 48% (n = 1,200); inhibition, % at 9.4 µM; shares compounds with TCR CD3 inh; TAMRA-labeled TCR probe fluorescence binding assay
rCAG bind conf = r(CAG) RNA repeat binding, confirmation | shares compounds with rCAG RNA binder | inhibition, % at 3 µM | TO-PRO-1 dye displacement fluorescence | actives 70% (n = 4,300);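 active = inhibition above a per-plate cutoff, the mean inhibition of sample wells plus 3 SD, cut at about 35% in these data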;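 also: loss of TO-PRO-1 fluorescence as compound displaces dye from 1x1 AA loop RNA; 0% = DMSO only wells and 100% = 100 µM mitoxantrone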
dCAG dye counter = DNA CAG dye complex inhibition counter-screen; d(CAG) DNA oligo TO-PRO-1 dye displacement, fluorescence; actives 94% (n = 4,300); inhibition, % at 3 µM; shares compounds with rCAG RNA binder; AID 652068;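 active = inhibition above its plate's cutoff, the mean test-well inhibition plus 3 SD, cut at about 4.8% in these data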;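 also: 0% = DNA dye mix with DMSO and 100% = 100 µM mitoxantrone; hits displace the dye from DNA and so lower well fluorescence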
DNA CAG DR = counter-screen for rCAG binders: inhibitors of DNA CAG TO-PRO-1 complex; actives 20% (n = 250); shares compounds with rCAG RNA binder; DNA CAG/GTC duplex TO-PRO-1 dye displacement fluorescence; IC50, µM; in the data active = IC50 below about 10 µM
PRMT1 inh conf = confirmation of human PRMT1 inhibitors. shares compounds with PRMT1 FP inh. recombinant His-PRMT1, activity-based probe fluorescence polarization. inhibition, % at 2.79 µM. actives 42% (n = 3,300). AID 687036;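 active = mean inhibition across replicates above the hit cutoff derived for the earlier primary screen, cut at about 22% in these data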
ABHD4 confirm = confirmation of mouse ABHD4 inhibitors. inhibition, % at 8.92 µM. actives 55% (n = 1,800). shares compounds with mABHD4 FP. purified mABHD4, FP-Rh probe fluorescence polarization;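 active = mean inhibition across replicates above the hit cutoff set in the primary screen, cut at about 30% in these data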;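 also: 0% = wild-type ABHD4 with DMSO and 100% = catalytically dead S159A mutant with DMSO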
SIAE inh conf = human SIAE inhibition, confirmation; shares compounds with SIAE inh; SIAE FP-Rh activity-based probe, fluorescence polarization; inhibition, % at 9.66 µM; actives 13% (n = 2,300);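 active = mean inhibition of the replicates above the hit cutoff set in the primary screen, cut at about 17% in these data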;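 also: 0% = SIAE with DMSO and probe and 100% = probe without SIAE; inhibitors lower polarization as more probe stays unbound to SIAE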
* hit, by the source's call. Hits are enriched below; roughly 3.5% of the tested compounds scored in any of these assays. Rule as the data show it, unless noted: active = inhibition above about 19%; inactive = the rest.

What do the screens show for `CCOc1c(Cl)cc(CNc2ccc(N3CCCC3)cc2)cc1OC`?
TCR CD3 inh: 7; PRMT1 FP inh: 5; rCAG RNA binder: 12; SIAE inh: 21*; mABHD4 FP: 24; HTRA1 inhibitor: 50*; HTRA1 conf: 16; SIAE inh conf: 11

How did CCOC(=O)C(C(=O)OCC)c1cc(Br)c2noc3c2c1C(=O)c1ccccc1-3 do in these assays?
TCR CD3 inh: 8; PRMT1 FP inh: 32*; rCAG RNA binder: 24; SIAE inh: 22*; mABHD4 FP: 22; HTRA1 inhibitor: 48*; HTRA1 conf: 25; PRMT1 inh conf: 53*; SIAE inh conf: -2

How did CC(=O)NC(c1ccc(C(C)C)cc1)c1ccc2cccnc2c1O (stereo not drawn) do in these assays?
TCR CD3 inh: -1; PRMT1 FP inh: -5; rCAG RNA binder: 3; SIAE inh: 23*; mABHD4 FP: 13; HTRA1 inhibitor: 66*; HTRA1 conf: 75*; SIAE inh conf: 29*

What do the screens show for `CCCCC(=O)N(Cc1ccc2c(c1)OCO2)Cc1nc2ccccc2c(=O)[nH]1`?
TCR CD3 inh: 5; PRMT1 FP inh: 0; rCAG RNA binder: -4; SIAE inh: 5; mABHD4 FP: -6; HTRA1 inhibitor: -2

How did O=C(CCCN1C(=O)/C(=C/c2ccccc2)SC1=S)Nc1ccccc1O do in these assays?
TCR CD3 inh: -3; PRMT1 FP inh: 1; rCAG RNA binder: 11; SIAE inh: -3; mABHD4 FP: -11; HTRA1 inhibitor: -16

Results for Oc1ccc(/C=N/Nc2ccnc3cc(Cl)ccc23)c(O)c1O ?
TCR CD3 inh: 20*; PRMT1 FP inh: 15; rCAG RNA binder: 38*; SIAE inh: 41*; mABHD4 FP: 38*; HTRA1 inhibitor: 66*; HTRA1 conf: 65*; BSA TAMRA ctr: -16; TCR-CD3 inh conf: 22*; rCAG bind conf: 59*; dCAG dye counter: 28*; DNA CAG DR: inactive; ABHD4 confirm: 56*; SIAE inh conf: 33*

How did Cc1cc(C)c(S(=O)(=O)NCc2ccc3c(c2)cc(C)n3C)c(C)c1 do in these assays?
TCR CD3 inh: 71*; PRMT1 FP inh: 14; rCAG RNA binder: 13; SIAE inh: 39*; mABHD4 FP: 55*; HTRA1 inhibitor: 60*; HTRA1 conf: -6; BSA TAMRA ctr: 30*; TCR-CD3 inh conf: 26*; ABHD4 confirm: -10; SIAE inh conf: 6

What do the screens show for `C/C(=N/NC(=O)c1ccoc1C)c1cccs1`?
PRMT1 FP inh: -7; rCAG RNA binder: 0; SIAE inh: 3; mABHD4 FP: 2

Results for O=C1C(Cl)=C(Nc2ccc3cn[nH]c3c2)C(=O)c2ccccc21 ?
TCR CD3 inh: -2; PRMT1 FP inh: 43*; rCAG RNA binder: 12; SIAE inh: 18*; mABHD4 FP: 46*; HTRA1 inhibitor: 47*; HTRA1 conf: 75*; ABHD4 confirm: 54*; SIAE inh conf: 7

Results for Cc1cc2cc(CNC(=O)Nc3cccc(Cl)c3)ccc2n1C ?
TCR CD3 inh: 55*; PRMT1 FP inh: 10; rCAG RNA binder: 21; SIAE inh: 26*; mABHD4 FP: 46*; HTRA1 inhibitor: 39*; HTRA1 conf: 6; BSA TAMRA ctr: 5; TCR-CD3 inh conf: 1; ABHD4 confirm: -10; SIAE inh conf: -6

What do the screens show for `Cc1nn(-c2ccccc2)c(Cl)c1/C=N/NC(=O)c1ccccc1F`?
TCR CD3 inh: -3; PRMT1 FP inh: 2; rCAG RNA binder: -5; SIAE inh: -8; mABHD4 FP: -13; HTRA1 inhibitor: -4

How did Cc1ccc(S(=O)(=O)N2CCOCC2)cc1NC(=O)CSc1nnc(C2CC2)n1C1CC1 do in these assays?
TCR CD3 inh: 2; PRMT1 FP inh: -1; rCAG RNA binder: -2; SIAE inh: 1; mABHD4 FP: 12; HTRA1 inhibitor: -7

What do the screens show for `Oc1ccc(/C=N/N=C(c2ccccc2)c2ccccc2)c(O)c1O`?
TCR CD3 inh: 35*; PRMT1 FP inh: 12; rCAG RNA binder: 30; SIAE inh: 20*; mABHD4 FP: 42*; HTRA1 inhibitor: 66*; HTRA1 conf: 67*; BSA TAMRA ctr: -11; TCR-CD3 inh conf: 28*; ABHD4 confirm: 34*; SIAE inh conf: -15

Results for Cc1cc2cc(CNS(=O)(=O)c3ccc4ccccc4c3)ccc2n1C ?
TCR CD3 inh: 58*; PRMT1 FP inh: 5; rCAG RNA binder: 17; SIAE inh: 26*; mABHD4 FP: 51*; HTRA1 inhibitor: 67*; HTRA1 conf: 5; BSA TAMRA ctr: 17; TCR-CD3 inh conf: 10; ABHD4 confirm: 4; SIAE inh conf: -7

How did O=C(N/N=C/c1cccc(O)c1)c1ccc(NC(=O)C2CCCCC2)cc1 do in these assays?
TCR CD3 inh: -7; PRMT1 FP inh: 2; rCAG RNA binder: 5; SIAE inh: -28; mABHD4 FP: -15; HTRA1 inhibitor: -23

How did Cc1nn(C)cc1-c1csc(N)n1 do in these assays?
TCR CD3 inh: -4; PRMT1 FP inh: -1; rCAG RNA binder: 1; SIAE inh: 7; mABHD4 FP: -6; HTRA1 inhibitor: 10

Screening results as filed in PubChem BioAssay.
